Laboratory results reported in ChEMBL document CHEMBL4616671, “Identification of N-Phenyl-7H-pyrrolo[2,3-d]pyrimidin-4-amine Derivatives as Novel, Potent, and Selective NF-κB Inducing Kinase (NIK) Inhibitors for the Treatment of Psoriasis” (J Med Chem, 2020).
Active and inactive are the calls of the source. The rule behind the calls is not given here.

Experiments:
Homo sapiens [1] = species on record: Homo sapiens; test: Selectivity ratio of IC50 for human JAK1 to IC50 for human NIK
[2] = Half life in Sprague-Dawley rat at 10 mg/kg, po administered via gavage by LC-MS/MS analysis; type: ADME, organism-based; details: in vivo
Mus musculus [3] = test: Suppression of IMQ-induced epidermal acanthosis in ig dosed C57 mouse model of psoriasis assessed as reduction in epidermal thickness administered once daily starting from day 3 post IMQ-challenge and measured 2 days post-last dose of IMQ by hematoxylin-eosin staining based confocal laser scanning microscopy; type: functional, organism-based
Outline: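 IMQ-induced C57 mice (5% cream 7 days; 60 or 120 mg/kg i.g. daily from day 3, n = 6). Formalin-fixed, paraffin-embedded back skin cut at 3 µm and H&E stained. Epidermal thickness measured in six randomly chosen fields; blind evaluation by two pathologists.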

[4] = target: Mitogen-activated protein kinase kinase kinase 14 (Mus musculus) (UniProt Q9WUL6); test: In vivo inhibition of NIK in C57 mouse model of IMQ-induced psoriasis assessed as reduction in NF-kappaB signalling in back skin by measuring decrease in mRNA IL-6 level at 60 to 120 mg/kg, po administered starting from day 3 post IMQ-challenge and measured 2 days post-last dose of IMQ by qPCR analysis; type: functional, organism-based
Outline: (§1)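 IMQ psoriasis model: 5% imiquimod cream applied to C57 mouse back skin once daily for seven days; oral dosing 60 or 120 mg/kg once daily from day 3, n = 6 per group. Back-skin mRNA measured by qPCR.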

[5] = target: Mitogen-activated protein kinase kinase kinase 14 (Mus musculus) (UniProt Q9WUL6); test: In vivo inhibition of NIK in C57 mouse model of IMQ-induced psoriasis assessed as reduction in NF-kappaB signalling in back skin by measuring decrease in TNF-alpha mRNA level at 60 to 120 mg/kg, po administered starting from day 3 post IMQ-challenge and measured 2 days post-last dose of IMQ by qPCR analysis; type: functional, organism-based; outline: as §1
[6] = target: Mitogen-activated protein kinase kinase kinase 14 (Homo sapiens, UniProt Q99558); test: Inhibition of recombinant N-terminal GST-fused human NIK (319 to 947 residues) expressed in baculovirus expression system incubated for 120 mins in presence of ATP by ADP-glo based luminescence assay
Outline: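 ADP-Glo luminescence assay with recombinant human MAP3K14. Buffer: Tris pH 7.5, 2 mM DTT, 2 mM MgCl₂, 100 µM Na₃VO₄, 0.02 mg/mL BSA, 5% DMSO; ATP 10 µM. Reaction 120 min at room temperature; ADP-Glo reagent 40 min, then detection reagent 40 min. Mean ± SD from two independent experiments.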

Homo sapiens [7] = species on record: Homo sapiens; test: Selectivity ratio of IC50 for human JAK3 to IC50 for human NIK
T-cell = test: Antiinflammatory activity in mouse T cells assessed as inhibition of conA-induced induced T cell proliferation at 2 uM incubated for 48 hrs by CCK8 assay relative to control; type: functional
[8] = Elimination half life in human liver microsomes incubated for 10 mins followed by potassium phosphate buffer addition and measured after 5 to 60 mins by LC-MS/MS analysis; type: ADME, Microsome; details: read-out: beta t1/2
Outline: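 Rat, dog, monkey or human liver microsomes pre-incubated with compound at 37 °C for 10 min; reaction started after pre-warming and stopped at 5, 15, 30, 60 min with chilled quench containing tolbutamide and labetalol. No-cofactor control in 100 mM potassium phosphate for 60 min. LC-MS/MS analysis; first-order fit: k = −slope, T1/2 = 0.693/k, CLint = k/microsomal protein concentration.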

[9] = target: T1, Tyrosine-protein kinase JAK3 (Homo sapiens, UniProt P52333); test: Inhibition of human JAK3 using [GGEEEEYFELVKKKK] as substrate in presence of [gamma33P]ATP by hotspot assay
T1 sequence (P52333 whole entry): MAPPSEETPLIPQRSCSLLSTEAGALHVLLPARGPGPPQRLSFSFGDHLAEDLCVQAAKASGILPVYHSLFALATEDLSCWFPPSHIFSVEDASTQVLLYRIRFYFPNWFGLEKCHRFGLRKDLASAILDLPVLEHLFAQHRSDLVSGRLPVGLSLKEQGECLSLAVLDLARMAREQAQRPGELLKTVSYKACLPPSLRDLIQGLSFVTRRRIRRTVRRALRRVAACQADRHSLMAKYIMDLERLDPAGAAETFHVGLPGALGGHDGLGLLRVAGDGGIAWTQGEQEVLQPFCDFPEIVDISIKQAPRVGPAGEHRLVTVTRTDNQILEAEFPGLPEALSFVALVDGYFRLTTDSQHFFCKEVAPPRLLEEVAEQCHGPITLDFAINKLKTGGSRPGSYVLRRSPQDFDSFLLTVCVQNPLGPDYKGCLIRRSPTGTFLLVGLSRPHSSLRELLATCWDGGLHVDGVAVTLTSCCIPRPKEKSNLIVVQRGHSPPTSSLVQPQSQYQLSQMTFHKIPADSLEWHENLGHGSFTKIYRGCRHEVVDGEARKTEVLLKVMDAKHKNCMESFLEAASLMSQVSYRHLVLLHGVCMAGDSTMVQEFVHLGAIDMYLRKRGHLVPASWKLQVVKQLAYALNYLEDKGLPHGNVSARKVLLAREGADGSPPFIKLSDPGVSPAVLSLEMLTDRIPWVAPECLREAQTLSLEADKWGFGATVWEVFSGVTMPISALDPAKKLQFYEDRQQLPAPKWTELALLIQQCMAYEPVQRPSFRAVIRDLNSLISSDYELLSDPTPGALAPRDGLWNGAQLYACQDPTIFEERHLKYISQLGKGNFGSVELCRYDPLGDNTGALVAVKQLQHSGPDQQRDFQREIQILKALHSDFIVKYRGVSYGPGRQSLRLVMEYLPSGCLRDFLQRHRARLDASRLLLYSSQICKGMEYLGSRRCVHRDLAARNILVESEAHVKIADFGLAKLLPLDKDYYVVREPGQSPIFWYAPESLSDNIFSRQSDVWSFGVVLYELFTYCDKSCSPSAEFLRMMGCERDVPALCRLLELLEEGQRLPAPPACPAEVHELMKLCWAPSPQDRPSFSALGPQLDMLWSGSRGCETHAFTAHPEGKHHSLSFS

[10] = target: Leucine-rich repeat serine/threonine-protein kinase 2 (Homo sapiens, UniProt Q5S007); test: Inhibition of human LRRK2 using [RLGRDKYKTLRQIRQ] as substrate in presence of [gamma33P]ATP by hotspot assay
J774 [11] = test: Antiinflammatory activity in mouse J774 cells assessed as reduction in LPS-induced IL-1 beta mRNA level by SYBR green dye-based quantitative PCR analysis; type: functional, cell-based
Outline: (§2)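 LPS-stimulated J774 macrophages; mRNA quantified by qPCR using 4 µL cDNA plus 16 µL master mix per reaction. Mean ± SD of three biological replicates; significance by two-tailed Student's t-test against the model group.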

Mus musculus [12] = test: Suppression of IMQ-induced psoriasis in C57 mouse assessed as reduction in macrophage infiltration in back skin tissue at 60 to 120 mg/kg, ig administered starting from day 3 post IMQ-challenge and measured 2 days post-last dose of IMQ by F4/80 immunofluorescence staining based assay; type: functional, organism-based
Outline: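 IMQ-induced C57 mice (5% cream 7 days; 60 or 120 mg/kg i.g. daily from day 3). Frozen back-skin sections, 6 µm, stained with F4/80 antibody, DAPI counterstain, and imaged by confocal microscopy. Significance by two-tailed t-test.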

J774 [13] = test: Antiinflammatory activity in mouse J774 cells assessed as reduction in LPS-induced NOS2 mRNA level by SYBR green dye-based quantitative PCR analysis; type: functional, cell-based; outline: as §2
[14] = Clearance in Sprague-Dawley rat at 1 mg/kg, iv administered as single bolus dose by LC-MS/MS analysis; type: ADME, organism-based; details: in vivo

Chain of Mitogen-activated protein kinase kinase kinase 14 (Mus musculus) (Q9WUL6 whole entry, the tested form may be a part): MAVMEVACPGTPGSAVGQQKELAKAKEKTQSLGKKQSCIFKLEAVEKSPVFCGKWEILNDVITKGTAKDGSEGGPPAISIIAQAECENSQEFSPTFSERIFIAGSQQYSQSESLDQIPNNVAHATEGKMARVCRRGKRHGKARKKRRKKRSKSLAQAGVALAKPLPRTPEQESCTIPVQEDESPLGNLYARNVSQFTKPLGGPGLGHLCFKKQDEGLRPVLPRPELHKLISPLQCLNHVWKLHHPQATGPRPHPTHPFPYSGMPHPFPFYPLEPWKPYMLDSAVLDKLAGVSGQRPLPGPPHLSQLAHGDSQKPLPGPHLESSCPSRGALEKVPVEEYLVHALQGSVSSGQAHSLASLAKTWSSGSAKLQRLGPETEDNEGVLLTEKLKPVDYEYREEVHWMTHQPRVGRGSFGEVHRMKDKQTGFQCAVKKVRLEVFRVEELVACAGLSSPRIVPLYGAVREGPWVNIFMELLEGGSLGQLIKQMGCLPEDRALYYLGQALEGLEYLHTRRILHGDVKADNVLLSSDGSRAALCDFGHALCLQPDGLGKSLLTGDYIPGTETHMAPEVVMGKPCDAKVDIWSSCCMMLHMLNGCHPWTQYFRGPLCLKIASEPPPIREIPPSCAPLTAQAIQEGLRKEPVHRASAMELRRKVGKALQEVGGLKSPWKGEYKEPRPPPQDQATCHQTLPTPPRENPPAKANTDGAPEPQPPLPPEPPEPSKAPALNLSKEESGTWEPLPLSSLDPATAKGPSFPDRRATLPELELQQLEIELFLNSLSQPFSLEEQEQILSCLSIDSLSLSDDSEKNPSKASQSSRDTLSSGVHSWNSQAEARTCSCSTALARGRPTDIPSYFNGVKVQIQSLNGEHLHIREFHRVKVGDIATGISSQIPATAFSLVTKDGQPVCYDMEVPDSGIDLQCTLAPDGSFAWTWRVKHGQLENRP
Chain of Leucine-rich repeat serine/threonine-protein kinase 2 (Q5S007 whole entry): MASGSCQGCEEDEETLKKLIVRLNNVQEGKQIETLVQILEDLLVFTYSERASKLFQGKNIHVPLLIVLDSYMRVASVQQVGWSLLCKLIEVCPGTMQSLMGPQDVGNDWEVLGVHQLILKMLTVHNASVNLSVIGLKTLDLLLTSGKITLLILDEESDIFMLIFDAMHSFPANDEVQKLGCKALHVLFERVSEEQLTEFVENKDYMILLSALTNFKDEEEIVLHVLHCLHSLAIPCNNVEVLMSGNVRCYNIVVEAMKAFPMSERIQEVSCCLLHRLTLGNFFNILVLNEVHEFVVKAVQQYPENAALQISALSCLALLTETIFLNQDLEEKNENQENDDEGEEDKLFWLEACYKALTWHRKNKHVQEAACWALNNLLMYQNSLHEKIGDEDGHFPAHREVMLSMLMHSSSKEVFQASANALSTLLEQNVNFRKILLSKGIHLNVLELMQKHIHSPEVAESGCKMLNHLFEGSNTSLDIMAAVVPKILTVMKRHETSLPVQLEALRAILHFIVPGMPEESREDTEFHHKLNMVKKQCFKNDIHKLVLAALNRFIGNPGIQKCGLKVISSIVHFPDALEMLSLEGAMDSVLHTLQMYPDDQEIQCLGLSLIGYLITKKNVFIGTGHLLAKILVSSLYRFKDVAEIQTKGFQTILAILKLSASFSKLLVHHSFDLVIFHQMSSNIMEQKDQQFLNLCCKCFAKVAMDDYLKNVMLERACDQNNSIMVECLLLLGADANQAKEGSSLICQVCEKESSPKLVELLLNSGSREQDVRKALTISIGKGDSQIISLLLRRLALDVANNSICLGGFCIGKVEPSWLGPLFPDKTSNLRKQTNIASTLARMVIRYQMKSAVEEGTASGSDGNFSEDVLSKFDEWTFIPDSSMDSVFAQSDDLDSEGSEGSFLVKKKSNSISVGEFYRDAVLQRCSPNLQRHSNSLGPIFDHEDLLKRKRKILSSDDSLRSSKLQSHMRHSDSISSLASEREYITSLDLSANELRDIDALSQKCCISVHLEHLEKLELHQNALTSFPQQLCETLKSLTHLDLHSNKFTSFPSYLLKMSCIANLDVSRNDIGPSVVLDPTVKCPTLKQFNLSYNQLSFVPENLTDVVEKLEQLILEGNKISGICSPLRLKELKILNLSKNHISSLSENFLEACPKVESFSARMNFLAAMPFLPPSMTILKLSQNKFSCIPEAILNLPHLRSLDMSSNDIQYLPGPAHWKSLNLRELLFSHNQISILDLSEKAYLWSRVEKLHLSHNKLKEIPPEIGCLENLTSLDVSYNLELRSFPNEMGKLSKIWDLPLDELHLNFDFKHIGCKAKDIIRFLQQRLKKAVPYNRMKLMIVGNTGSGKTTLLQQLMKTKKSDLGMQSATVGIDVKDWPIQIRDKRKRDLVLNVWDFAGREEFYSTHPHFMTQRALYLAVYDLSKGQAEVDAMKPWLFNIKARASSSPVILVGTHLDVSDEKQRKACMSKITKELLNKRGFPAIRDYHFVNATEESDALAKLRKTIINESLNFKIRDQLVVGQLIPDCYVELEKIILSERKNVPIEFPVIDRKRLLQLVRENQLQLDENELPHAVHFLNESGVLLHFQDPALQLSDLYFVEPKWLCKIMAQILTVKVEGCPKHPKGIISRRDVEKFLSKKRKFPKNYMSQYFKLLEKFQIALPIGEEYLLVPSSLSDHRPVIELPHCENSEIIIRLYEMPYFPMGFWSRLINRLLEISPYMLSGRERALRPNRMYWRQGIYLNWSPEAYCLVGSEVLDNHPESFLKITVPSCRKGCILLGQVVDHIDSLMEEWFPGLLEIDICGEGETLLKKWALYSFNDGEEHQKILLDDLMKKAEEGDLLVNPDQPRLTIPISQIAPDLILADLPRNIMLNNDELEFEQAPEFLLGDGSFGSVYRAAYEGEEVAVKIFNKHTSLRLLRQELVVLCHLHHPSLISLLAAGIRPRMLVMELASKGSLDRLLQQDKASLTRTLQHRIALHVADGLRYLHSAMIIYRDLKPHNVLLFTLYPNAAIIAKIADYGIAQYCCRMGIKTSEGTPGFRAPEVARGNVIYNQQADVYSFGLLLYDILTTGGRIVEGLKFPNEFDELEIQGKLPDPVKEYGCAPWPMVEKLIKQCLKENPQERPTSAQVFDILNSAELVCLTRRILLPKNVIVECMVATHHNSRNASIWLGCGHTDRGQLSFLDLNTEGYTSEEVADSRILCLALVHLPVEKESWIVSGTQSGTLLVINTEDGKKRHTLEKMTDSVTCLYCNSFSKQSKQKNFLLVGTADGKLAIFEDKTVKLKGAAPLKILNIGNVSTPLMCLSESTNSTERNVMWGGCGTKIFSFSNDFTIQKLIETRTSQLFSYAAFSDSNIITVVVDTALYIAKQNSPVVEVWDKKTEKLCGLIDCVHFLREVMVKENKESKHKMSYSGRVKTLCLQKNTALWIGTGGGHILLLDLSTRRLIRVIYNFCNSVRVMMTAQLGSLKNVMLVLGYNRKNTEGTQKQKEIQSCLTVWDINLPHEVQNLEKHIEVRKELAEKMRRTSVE
Chain of Mitogen-activated protein kinase kinase kinase 14 (Q99558 whole entry, the tested form may be a part): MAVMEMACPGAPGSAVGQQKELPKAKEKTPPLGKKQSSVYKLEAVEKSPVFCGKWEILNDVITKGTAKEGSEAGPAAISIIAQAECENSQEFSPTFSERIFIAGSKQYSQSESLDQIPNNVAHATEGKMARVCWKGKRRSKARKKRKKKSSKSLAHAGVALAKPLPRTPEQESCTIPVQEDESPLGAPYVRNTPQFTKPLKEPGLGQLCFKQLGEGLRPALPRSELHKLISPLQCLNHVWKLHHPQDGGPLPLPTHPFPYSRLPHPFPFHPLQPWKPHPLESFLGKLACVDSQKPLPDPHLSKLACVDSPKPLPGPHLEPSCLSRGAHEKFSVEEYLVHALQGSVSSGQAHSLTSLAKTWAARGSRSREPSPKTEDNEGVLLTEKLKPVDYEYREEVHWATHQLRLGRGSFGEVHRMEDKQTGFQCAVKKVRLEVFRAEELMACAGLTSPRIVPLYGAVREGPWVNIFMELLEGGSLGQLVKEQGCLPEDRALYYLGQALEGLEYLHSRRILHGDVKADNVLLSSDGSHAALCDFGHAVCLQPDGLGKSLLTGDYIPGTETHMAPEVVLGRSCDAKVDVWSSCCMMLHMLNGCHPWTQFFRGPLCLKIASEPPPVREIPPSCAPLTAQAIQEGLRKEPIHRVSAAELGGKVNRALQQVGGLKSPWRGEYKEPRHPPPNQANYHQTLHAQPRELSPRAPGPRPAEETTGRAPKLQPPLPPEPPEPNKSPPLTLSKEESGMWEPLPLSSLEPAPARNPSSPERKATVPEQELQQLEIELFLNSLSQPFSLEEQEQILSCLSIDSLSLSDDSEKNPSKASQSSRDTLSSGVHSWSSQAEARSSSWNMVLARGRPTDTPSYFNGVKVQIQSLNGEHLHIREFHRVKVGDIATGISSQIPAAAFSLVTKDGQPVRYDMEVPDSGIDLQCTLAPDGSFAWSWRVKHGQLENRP

- Ratio IC50 (Homo sapiens [1]): 4 to 20
- half-life [2]: 1.39 h
- inhibition [4]: Active
- inhibition [5]: Active
- IC50 [6]: 9.87 nM
- Ratio IC50 (Homo sapiens [7]): 4 to 20
- half-life [8]: 0.715 h
- IC50 [9]: 892 nM
- IC50 [10]: 94.6 nM
- clearance [14]: 40.3 mL/min/kg
SMILES: CC(O)(C#Cc1ccc(N2CCOCC2)c(Nc2ncnc3[nH]ccc23)c1)c1nccs1 (racemic)
- inhibition (Mus musculus [3]): Dose-dependent effect
- inhibition at 2 µM (T-cell): 62.3%
- Activity (J774 [11]): Active
- inhibition (Mus musculus [12]): Active
- Activity (J774 [13]): Active
